Experimental findings from ChEMBL document CHEMBL3877325, “Novel salicylanilides from 4,5-dihalogenated salicylic acids: Synthesis, antimicrobial activity and cytotoxicity” (Bioorg Med Chem, 2017) are described below.

Converted amounts (≈) assume the structure as drawn.

Data set [1] deals with Mycobacterium kansasii. The experiment in a line: Antimycobacterial activity against Mycobacterium kansasii isolate 235/80 after 21 days by micromethod. Format: functional. Particulars: isolate 235/80, 504 h. Summed up:
(§1)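 MIC in Šula's semisynthetic medium at 37 °C, read after 7, 14 and 21 days. Inoculum is strain dilution 10^-4; 235/80 is a collection strain and 6509/96 a clinical isolate. Compounds are added as DMSO solutions at 500, 250, 125, 62.5, 32, 16, 8, 4, 2, 1 and 0.5 µM. INH (in sterile water) and PAS are the reference drugs.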

For data set [2], the system named is Mycobacterium tuberculosis. The experiment in a line: Antimycobacterial activity against Mycobacterium tuberculosis H37Rv My 331/88 after 21 days by micromethod. It is filed as functional. Particulars: H37Rv My 331/88, 504 h. The method in brief: (§2)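 MIC micromethod in Šula's semisynthetic medium at 37 °C, read after 14 and 21 days. Compounds added as DMSO solutions at 500 down to 0.5 µM (twofold-type series: 500, 250, 125, 62.5, 32, 16, 8, 4, 2, 1, 0.5 µM). Isoniazid standard given in sterile water.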

The test system of data set [3] is Mycobacterium kansasii. The experiment in a line: Antimycobacterial activity against Mycobacterium kansasii isolate 235/80 after 7 days by micromethod. Format: functional. Particulars: isolate 235/80, 168 h. Summed up: as §1
Data set [4] is described as follows: Selectivity index, ratio of IC50 for human HepG2 cells to MIC for Mycobacterium tuberculosis H37Rv after 21 days. Particulars: HepG2 cells versus Mycobacterium tuberculosis H37Rv, read-out: Selectivity Index. Format: toxicity, cell-based. The method in brief: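 HepG2 cells (passages 33-37) seeded at 1 × 10^4 per well and treated next day with 0.1–100 µM in triplicate. After 24 h at 37 °C, 5% CO2, MTS reagent added for 2 h and absorbance read at 490 nm. IC50 taken from viability relative to untreated control, then divided by the 21-day H37Rv MIC.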

In data set [5] the test system is Mycobacterium tuberculosis. The experiment in a line: Antimycobacterial activity against Mycobacterium tuberculosis H37Rv My 331/88 after 14 days by micromethod. Format: functional. Conditions: H37Rv My 331/88, 336 h. The method in brief: as §2
Data set [6] concerns Mycobacterium kansasii. The experiment in a line: Antimycobacterial activity against Mycobacterium kansasii isolate 6509/96 after 21 days by micromethod. Format: functional. Conditions: isolate 6509/96, 504 h. Summed up: as §1
Data set [7] relates to Mycobacterium kansasii. The experiment in a line: Antimycobacterial activity against Mycobacterium kansasii isolate 235/80 after 14 days by micromethod. Conditions: isolate 235/80, 336 h. It is filed as functional. Summed up:
as §1

Data set [8] concerns Mycobacterium avium. The experiment in a line: Antimycobacterial activity against Mycobacterium avium My 330/80 after 14 days by micromethod. It is filed as functional. Conditions: My 330/80, 336 h. Summed up:
(§3)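 M. avium My 330/80 (collection strain) inoculated at 10^-5 dilution into Šula's semisynthetic medium. Compounds added from DMSO solutions at 500, 250, 125, 62.5, 32, 16, 8, 4, 2, 1 and 0.5 µM. MIC determined by micromethod at 37 °C, read after 14 and 21 days.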

The test system of data set [9] is Mycobacterium kansasii. The experiment in a line: Antimycobacterial activity against Mycobacterium kansasii isolate 6509/96 after 14 days by micromethod. It is filed as functional. Particulars: isolate 6509/96, 336 h. Summed up:
as §1

In data set [10] the test system is Mycobacterium kansasii. The experiment in a line: Antimycobacterial activity against Mycobacterium kansasii isolate 6509/96 after 7 days by micromethod. Conditions: isolate 6509/96, 168 h. Format: functional. Summed up: as §1
Data set [11] concerns Mycobacterium avium. The experiment in a line: Antimycobacterial activity against Mycobacterium avium My 330/80 after 21 days by micromethod. It is filed as functional. Particulars: My 330/80, 504 h. Summed up: as §3
The nature of data set [12]: Cytotoxicity against human HepG2 cells assessed as reduction in cell viability after 24 hrs by MTS assay. It is filed as toxicity, cell-based. The method in brief: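 HepG2 cells (passages 33-37) are grown in MEM with 10% FBS, L-glutamine and non-essential amino acids. They are seeded at 1 × 10^4 cells/well and treated next day with 0.1-100 µM in triplicate for 24 h at 37 °C, 5% CO2. MTS reagent is added for 2 h and A490 read.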
In general terms: Formazan colour is commonly taken as a measure of viable cells.

In general, MIC refers to the lowest concentration that inhibits growth of the organism. Lower therefore signals greater potency. What is called IC50 is the point on the concentration scale where inhibition reaches its midpoint.

As for `O=C(Nc1ccc(C(F)(F)F)cc1)c1cc(Br)ccc1O`, the MIC in [1] worked out at 4 µM (≈ 1.44 µg/mL); in [2] it was 1 µM (≈ 0.36 µg/mL); in data set [3], 2 µM (≈ 0.72 µg/mL); in data set [5] it was 1 µM (≈ 0.36 µg/mL); in data set [6], 4 µM (≈ 1.44 µg/mL); in [7], 2 µM (≈ 0.72 µg/mL). Also, the MIC is 1 µM (≈ 0.36 µg/mL) in [8], 4 µM (≈ 1.44 µg/mL) in data set [9], 2 µM (≈ 0.72 µg/mL) in data set [10] and 1 µM (≈ 0.36 µg/mL) in [11]. Also, the selectivity ratio at 504 h in data set [4] worked out at 1.81. Also, the IC50 at 24 h in data set [12] was 1.81 µM.
With `O=C(Nc1ccc(C(F)(F)F)cc1)c1cc(Br)c(Br)cc1O`, the minimum inhibitory concentration (MIC) in data set [1] came out at 4 µM (≈ 1.76 µg/mL); in data set [2], 2 µM (≈ 0.878 µg/mL); in data set [3], 4 µM (≈ 1.76 µg/mL); in [5], 2 µM (≈ 0.878 µg/mL); in data set [6] it was 4 µM (≈ 1.76 µg/mL); in [7], 4 µM (≈ 1.76 µg/mL). In addition, the MIC in data set [8] was 32 µM (≈ 14 µg/mL); in data set [9], 4 µM (≈ 1.76 µg/mL); in data set [10] it was 4 µM (≈ 1.76 µg/mL); in data set [11], 62.5 µM (≈ 27.4 µg/mL). For the same compound, in data set [4], the selectivity ratio at 504 h is 3.13. The IC50 at 24 h in [12] was 6.25 µM.
Take `O=C(Nc1ccc(C(F)(F)F)cc1)c1cc(Br)c(Cl)cc1O`: the MIC in [1] worked out at 4 µM (≈ 1.58 µg/mL); in [2], 2 µM (≈ 0.789 µg/mL); in [3] it was 4 µM (≈ 1.58 µg/mL); in data set [5], 1 µM (≈ 0.395 µg/mL); in data set [6] it was 4 µM (≈ 1.58 µg/mL); in [7], 4 µM (≈ 1.58 µg/mL). The MIC in data set [8] came out at 32 µM (≈ 12.6 µg/mL); in [9], 4 µM (≈ 1.58 µg/mL); in data set [10] it was 4 µM (≈ 1.58 µg/mL); in data set [11] it was 62.5 µM (≈ 24.7 µg/mL). In addition, the selectivity ratio at 504 h in data set [4] was 5.52. The IC50 at 24 h in [12] worked out at 11 µM.
With `O=C(Nc1ccc(Br)cc1)c1cc(Br)ccc1O` [DIBROMSALAN], the MIC in data set [1] is 8 µM (≈ 2.97 µg/mL); in [2], 4 µM (≈ 1.48 µg/mL); in [3] it was 4 µM (≈ 1.48 µg/mL); in data set [5] it was 4 µM (≈ 1.48 µg/mL); in data set [6], 8 µM (≈ 2.97 µg/mL); in [7] it was 8 µM (≈ 2.97 µg/mL). In addition, the MIC in data set [8] worked out at 16 µM (≈ 5.94 µg/mL); in data set [9] it was 8 µM (≈ 2.97 µg/mL); in [10], 8 µM (≈ 2.97 µg/mL); in data set [11], 16 µM (≈ 5.94 µg/mL). Besides, the selectivity ratio at 504 h in data set [4] was determined as 5.9. Moreover, the IC50 at 24 h in data set [12] is 23.6 µM.
In the case of `O=C(Nc1ccc(Br)cc1)c1ccc(Br)cc1O`, the MIC in [1] is 8 µM (≈ 2.97 µg/mL); in data set [2], 4 µM (≈ 1.48 µg/mL); in [3] it was 4 µM (≈ 1.48 µg/mL); in data set [5] it was 2 µM (≈ 0.742 µg/mL); in [6], 8 µM (≈ 2.97 µg/mL); in data set [7] it was 8 µM (≈ 2.97 µg/mL). In addition, the MIC in [8] was found to be 16 µM (≈ 5.94 µg/mL); in data set [9], 8 µM (≈ 2.97 µg/mL); in data set [10], 8 µM (≈ 2.97 µg/mL); in data set [11], 16 µM (≈ 5.94 µg/mL). Further, the selectivity ratio at 504 h in data set [4] worked out at 1.9. Moreover, in data set [12], the IC50 at 24 h was 7.59 µM.
With `O=C(Nc1cc(C(F)(F)F)cc(C(F)(F)F)c1)c1cc(Cl)c(Br)cc1O`, the MIC in [1] amounted to 8 µM (≈ 3.7 µg/mL); in data set [2], 2 µM (≈ 0.925 µg/mL); in data set [3] it was 8 µM (≈ 3.7 µg/mL); in data set [5], 2 µM (≈ 0.925 µg/mL); in [6], 8 µM (≈ 3.7 µg/mL); in data set [7], 8 µM (≈ 3.7 µg/mL). In addition, the MIC in data set [8] worked out at 32 µM (≈ 14.8 µg/mL); in data set [9], 8 µM (≈ 3.7 µg/mL); in data set [10], 8 µM (≈ 3.7 µg/mL); in [11], 32 µM (≈ 14.8 µg/mL). For the same compound, the selectivity ratio at 504 h in data set [4] worked out at 2.4. The IC50 at 24 h in data set [12] is 4.8 µM.
In the case of `O=C(Nc1cc(C(F)(F)F)cc(C(F)(F)F)c1)c1cc(Br)c(Cl)cc1O`, the MIC in data set [1] was determined as 8 µM (≈ 3.7 µg/mL); in data set [2] it was 4 µM (≈ 1.85 µg/mL); in [3] it was 8 µM (≈ 3.7 µg/mL); in data set [5] it was 2 µM (≈ 0.925 µg/mL); in data set [6] it was 8 µM (≈ 3.7 µg/mL); in [7] it was 8 µM (≈ 3.7 µg/mL). Besides, the MIC in data set [8] worked out at 16 µM (≈ 7.4 µg/mL); in data set [9] it was 8 µM (≈ 3.7 µg/mL); in data set [10] it was 8 µM (≈ 3.7 µg/mL); in data set [11], 32 µM (≈ 14.8 µg/mL). In addition, the selectivity ratio at 504 h in [4] amounted to 1.27. The IC50 at 24 h in data set [12] worked out at 5.07 µM.
`O=C(Nc1ccc(Br)cc1)c1cc(Cl)c(Br)cc1O`: the MIC in data set [1] turned out to be 8 µM (≈ 3.24 µg/mL); in data set [2] it was 2 µM (≈ 0.811 µg/mL); in data set [3] it was 4 µM (≈ 1.62 µg/mL); in data set [5], 2 µM (≈ 0.811 µg/mL); in [6], 8 µM (≈ 3.24 µg/mL); in [7], 8 µM (≈ 3.24 µg/mL). Also, the MIC stood at 32 µM (≈ 13 µg/mL) in data set [8], 8 µM (≈ 3.24 µg/mL) in data set [9], 4 µM (≈ 1.62 µg/mL) in data set [10] and 32 µM (≈ 13 µg/mL) in data set [11]. For the same compound, in data set [4], the selectivity ratio at 504 h was 4.89. Moreover, the IC50 at 24 h in [12] turned out to be 9.78 µM.
